Measurements taken from ChEMBL document CHEMBL1144446, “Synthesis and Src kinase inhibitory activity of 2-phenyl- and 2-thienyl-7-phenylaminothieno[3,2-b]pyridine-6-carbonitriles” (J Med Chem, 2005).

How the values were obtained:
[1] = biological target: Proto-oncogene tyrosine-protein kinase Src (Homo sapiens, UniProt P12931); assay: Inhibition of Src protein tyrosine kinase in LANCE format enzyme assay
[2] = Plasma concentration upon oral dose at 50 mg/kg in mouse after 4 hours; format: ADME, organism-based; parameters: dose 50 mg/kg, route oral
In short: (§1)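 Nude mice received one oral dose of 50 mg/kg in a vehicle of 0.5% methylcellulose and 0.4% Tween 80. Plasma was sampled at 4 and 24 h and analyzed for the amount of parent compound remaining, reported in µg/mL.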

[3] = Plasma concentration upon oral dose at 50 mg/kg in mouse after 24 hours; format: ADME, organism-based; parameters: dose 50 mg/kg, route oral; in short: as §1
[4] = tested on: K562; assay: cells; conditions: Homo sapiens

Proto-oncogene tyrosine-protein kinase Src, sequence (P12931 2-536 limits assumed): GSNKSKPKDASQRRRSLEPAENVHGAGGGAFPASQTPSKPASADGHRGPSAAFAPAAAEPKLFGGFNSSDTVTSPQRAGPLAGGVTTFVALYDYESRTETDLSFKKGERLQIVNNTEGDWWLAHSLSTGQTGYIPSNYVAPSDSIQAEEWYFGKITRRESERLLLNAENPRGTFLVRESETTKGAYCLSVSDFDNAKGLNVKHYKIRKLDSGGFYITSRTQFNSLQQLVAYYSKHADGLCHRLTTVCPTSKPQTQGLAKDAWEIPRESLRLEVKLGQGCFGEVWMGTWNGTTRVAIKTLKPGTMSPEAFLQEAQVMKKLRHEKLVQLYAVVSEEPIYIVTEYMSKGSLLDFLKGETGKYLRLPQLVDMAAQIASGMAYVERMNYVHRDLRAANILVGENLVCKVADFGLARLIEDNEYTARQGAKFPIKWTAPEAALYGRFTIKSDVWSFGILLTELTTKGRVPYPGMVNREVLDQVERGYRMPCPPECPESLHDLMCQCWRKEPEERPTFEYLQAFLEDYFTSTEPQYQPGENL

| IC50 [1] [nM] | concentration at 4 h [2] [ng/mL] | concentration at 24 h [3] [ng/mL] | IC50 [4] [nM] | SMILES |
| --- | --- | --- | --- | --- |
| 110 |  |  |  | COc1cc(Nc2c(C#N)cnc3cc(-c4ccc(N(C)C)cc4)sc23)c(Cl)cc1Cl |
| 8.8 |  |  |  | COc1cc(Nc2c(C#N)cnc3cc(-c4ccc(CCN(C)C)cc4)sc23)c(Cl)cc1Cl |
| 52 |  |  |  | COc1cc(Nc2c(C#N)cnc3cc(-c4ccc(CN5CCSCC5)cc4)sc23)c(Cl)cc1Cl |
|  | 2200 | 400 | 32 | COc1cc(Nc2c(C#N)cnc3cc(-c4ccc(CN5CCN(C)CC5)cc4)sc23)c(Cl)cc1Cl |
| 8.2 |  |  |  | CCN1CCN(Cc2ccc(-c3cc4ncc(C#N)c(Nc5cc(OC)c(Cl)cc5Cl)c4s3)cc2)CC1 |
| 17 |  |  |  | COc1cc(Nc2c(C#N)cnc3cc(-c4ccc(CN5CCCCC5)cc4)sc23)c(Cl)cc1Cl |
| 7.2 | 1100 | 3 |  | COc1cc(Nc2c(C#N)cnc3cc(-c4ccc(CN5CCNCC5)cc4)sc23)c(Cl)cc1Cl |
| 23 |  |  |  | COc1cc(Nc2c(C#N)cnc3cc(-c4ccc(C(=O)N(C)C)cc4)sc23)c(Cl)cc1Cl |
| 11 |  |  |  | CCCCNCc1ccc(-c2cc3ncc(C#N)c(Nc4cc(OC)c(Cl)cc4Cl)c3s2)cc1 |
| 9.1 | 200 | 2 |  | COc1cc(Nc2c(C#N)cnc3cc(-c4ccc(CN(C)C)cc4)sc23)c(Cl)cc1Cl |
| 53 |  |  |  | CN(C)Cc1ccc(-c2cc3ncc(C#N)c(Nc4ccc(Cl)cc4Cl)c3s2)cc1 |

More lines, now with the values behind:

| SMILES | IC50 [1] [nM] | concentration at 4 h [2] [ng/mL] | concentration at 24 h [3] [ng/mL] | IC50 [4] [nM] |
| --- | --- | --- | --- | --- |
| CCOc1cc(Nc2c(C#N)cnc3cc(-c4ccc(CN5CCN(C)CC5)cc4)sc23)c(Cl)cc1Cl | 980 |  |  |  |
| COc1cc(Nc2c(C#N)cnc3cc(-c4ccc(C(=O)N5CCN(C)CC5)cc4)sc23)c(Cl)cc1Cl | 13 | 1600 | 59 |  |
| COc1cc(Nc2c(C#N)cnc3cc(OCCCN4CCN(C)CC4)c(OC)cc23)c(Cl)cc1Cl [BOSUTINIB] |  |  |  | 20 |
| COc1cc(Nc2c(C#N)cnc3cc(-c4ccsc4CN4CCN(C)CC4)sc23)c(Cl)cc1Cl | 420 |  |  |  |
| CN1CCN(Cc2ccc(-c3cc4ncc(C#N)c(Nc5ccc(Oc6ccccc6)cc5)c4s3)cc2)CC1 | 140 |  |  |  |
| COc1cc(Nc2c(C#N)cnc3cc(-c4ccc(CCN5CCN(C)CC5)cc4)sc23)c(Cl)cc1Cl | 15 |  |  |  |
| CN1CCN(Cc2cc(-c3cc4ncc(C#N)c(Nc5ccc(Cl)cc5Cl)c4s3)cs2)CC1 | 67 |  |  |  |
| COc1cc(Nc2c(C#N)cnc3cc(-c4ccc(CN5CCN(CCO)CC5)cc4)sc23)c(Cl)cc1Cl | 7.4 | 1700 | 69 |  |
| COc1cc(Nc2c(C#N)cnc3cc(-c4csc(CN5CCN(C)CC5)c4)sc23)c(Cl)cc1Cl |  | 1000 | 320 |  |
| CCOc1cc(Nc2c(C#N)cnc3cc(-c4csc(CN5CCN(C)CC5)c4)sc23)c(Cl)cc1Cl | 1300 |  |  |  |
